Assay [1] has as its system Human rhinovirus A13. Nature of the assay: Antiviral activity against Rhinovirus 13 by tissue culture assay. The class given is functional.
The target in assay [2] is T1, Hypoxanthine-guanine phosphoribosyltransferase (Mus musculus) (UniProt P00493).
T1 sequence (whole entry): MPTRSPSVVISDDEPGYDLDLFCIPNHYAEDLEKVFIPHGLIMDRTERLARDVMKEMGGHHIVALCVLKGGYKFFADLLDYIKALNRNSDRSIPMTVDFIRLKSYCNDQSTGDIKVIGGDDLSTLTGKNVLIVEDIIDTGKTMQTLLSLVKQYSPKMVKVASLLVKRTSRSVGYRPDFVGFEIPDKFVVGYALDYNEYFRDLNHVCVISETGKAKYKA
Nature of the assay: Inhibition of hypoxanthine phosphoribosyltransferase in mouse Ehrlich ascites tumor cells assessed as decrease in purine nucleotide biosynthesis using [14C]hypoxanthine as substrate at 100 uM incubated for 20 mins followed by substrate addition for 60 mins by thin layer chromatography. In short, it runs like this:
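Ehrlich ascites tumor cell suspensions were preincubated 20 min with compound at 100 μM. [14C]Hypoxanthine was then added at 100 μM for a further 60 min. Cells were disrupted, and adenine and guanine nucleotides were resolved by TLC. Radioactivity in individual nucleotides of treated cells was compared with untreated cells to derive apparent purine-metabolism enzyme rates and their inhibition.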

In assay [3] the test system is Human respirovirus 3. Nature of the assay: Antiviral activity against Parainfluenza virus 3 by tissue culture assay. The class given is functional, organism-based.
For assay [4], the system named is Human alphaherpesvirus 1. In words: Antiviral activity against Herpes simplex virus 1 by tissue culture assay. Type of assay: functional, organism-based.

The source made the active and inactive calls. The calls are words filed in the database; no cut-off is given here.

In general, inhibition refers to the drop in the measured response relative to a control, in per cent. `O=C1c2ccccc2C(=O)c2[nH]cnc21`: the outcome in assay [1], in assay [3] and in assay [4] was inactive. In addition, the inhibition in assay [2] was 82%.

Take `O=C1c2ccccc2C(=O)c2nn([C@@H]3O[C@H](CO)[C@@H](O)[C@H]3O)cc21`: the result in assay [1], in assay [3] and in assay [4] was inactive. Further, the inhibition in assay [2] is 0%.

For the molecule `O=C1c2ccccc2C(=O)c2[nH]nnc21`, the result in assay [1], in assay [3] and in assay [4] was inactive. Moreover, in assay [2], the inhibition came to 1%.

On to `O=C1c2ccccc2C(=O)c2c1ncn2[C@@H]1O[C@H](CO)[C@@H](O)[C@H]1O`, for which the outcome in assay [1], in assay [3] and in assay [4] was inactive. For the same molecule, in assay [2], the inhibition came to 68%.

For `O=C1c2ccccc2C(=O)c2[nH]ncc21`, the result in assay [1], in assay [3] and in assay [4] was inactive. The inhibition in assay [2] worked out at 5%.

Consider `O=C1c2ccccc2C(=O)c2nn([C@@H]3O[C@H](CO)[C@@H](O)[C@H]3O)nc21`, for which the result in assay [1], in assay [3] and in assay [4] was inactive. Besides, in assay [2], the inhibition is 72%.

The values are drawn from ChEMBL document CHEMBL3244377, “Synthesis and biochemical evaluation of nucleosides of naphthoquinone heterocycles” (J Med Chem, 1977).
